Assay results pooled from the literature.
Lines come from different studies, so protocols differ.
BRAF: Serine/threonine-protein kinase B-raf (BRAF, Homo sapiens, UniProt P15056)

The remaining binding of COc1ncccc1-c1cnn2ccc(N3CCN(C(=O)OC(C)C)CC3)nc12 is reported as 100% (BRAF; binding; competition with immobilised ligand; 1 µM).
N#CC1(c2ccccn2)CCN(Cc2cc(C(=O)O)c(=O)n3ccccc23)CC1 has a remaining binding of 93% (BRAF; cell-free assay; competition with immobilised ligand; 1 µM).
Cc1nn(C)cc1-c1nc2c(N3CCN(Cc4ccc(Cl)cc4)CC3)c(Cl)cnc2[nH]1 has a remaining binding of 100% (Serine/threonine-protein kinase B-raf (BRAF, Homo sapiens, UniProt P15056, V600E); binding; competition with immobilised ligand; 1 µM).
For Cn1cc(-c2cc(F)cc(N3CCn4c(cc5c4CCCC5)C3=O)c2CO)cc(Nc2ccc(N3CCN(C4COC4)CC3)cn2)c1=O, the inhibition was 7% (BRAF; enzyme activity; inhibitor; 0.1 µM).
With C#Cc1n[nH]c2c(-c3cn(C(C)c4ccccn4)c(=O)[nH]c3=O)cc(F)cc12 (centres unmarked) the inhibition was -2.7% (BRAF; enzyme activity; inhibitor; 1 µM).
The remaining signal of O=c1[nH]c2ccccc2n1C1CCN(Cc2ccc(-c3[nH]c4cc5ncnc5cc4nc3-c3ccccc3)cc2)CC1 is reported as 101% (BRAF; cell-free assay; 0.5 µM).
C#Cc1n[nH]c2c(-c3cn([C@@H](C)c4ccccc4)c(=O)[nH]c3=O)cc(F)cc12 gave an inhibition of -2.9% (BRAF; enzyme activity; inhibitor; 0.1 µM).
The remaining binding of Nc1ncc(-c2nc(N3CCOCC3)nc(N3CCOCC3)n2)c(C(F)F)n1 is reported as 36% (BRAF; binding; competition with immobilised ligand; 10 µM).
For CNS(=O)(=O)Nc1nccc(Cc2c(C)c3ccc(Oc4ncccn4)cc3oc2=O)c1F, the inhibition was 89% (BRAF; cell-free assay; competition with immobilised ligand; 10 µM).
The inhibition of Cn1cc(-c2cccc(N3CCc4c(sc5c4CC(C)(C)C5)C3=O)c2CO)cc(Nc2ccncn2)c1=O is reported as 21% (BRAF; enzyme activity; inhibitor; 1 µM).
For Cn1cncc1[C@@](O)(COc1ccc(C#N)cc1-c1ccc(OC(F)(F)F)cc1)c1ccc(C#N)cc1, the remaining binding was 100% (BRAF; cell-free assay; competition with immobilised ligand; 1 µM).
